Measured values published in ChEMBL document CHEMBL1127507, “Search for the pharmacophore of bispyridinium-type allosteric modulators of muscarinic receptors” (J Med Chem, 1994).
“And” between values parts separate entries of the source, which are not always exact repeats. Equal entries are not always repeated.

What was measured:
[1] = molecular target: T1, Muscarinic acetylcholine receptor M2 (Sus scrofa) (UniProt P06199); test: Hill coefficient, slope factors of reduction in dissociation rate of [3H]NMS from M2 receptor of pig heart
T1 sequence (whole entry): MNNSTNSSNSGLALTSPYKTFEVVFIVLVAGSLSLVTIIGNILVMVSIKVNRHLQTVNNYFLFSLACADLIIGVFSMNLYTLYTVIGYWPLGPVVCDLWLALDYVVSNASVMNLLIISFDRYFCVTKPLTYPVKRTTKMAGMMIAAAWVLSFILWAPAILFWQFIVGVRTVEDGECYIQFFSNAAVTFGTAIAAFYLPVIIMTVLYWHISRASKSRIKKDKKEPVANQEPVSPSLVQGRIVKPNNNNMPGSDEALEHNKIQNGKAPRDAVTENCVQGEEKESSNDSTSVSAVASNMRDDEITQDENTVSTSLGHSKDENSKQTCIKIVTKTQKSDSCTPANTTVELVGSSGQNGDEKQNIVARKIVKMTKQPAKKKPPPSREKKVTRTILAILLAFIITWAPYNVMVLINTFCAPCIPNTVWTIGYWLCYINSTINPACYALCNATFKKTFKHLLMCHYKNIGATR
Method in brief: (§1)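 Porcine ventricular membranes (sucrose homogenate, 80000g pellet in 50 mM Tris-HCl pH 7.4) preincubated 30 min with 0.2 nM [3H]NMS in 3 mM MgHPO4/50 mM Tris-HCl, pH 7.3, 37 °C; dissociation started with 1 μM atropine plus compound. Residual binding at 4 min (two-point) gave k-1; sigmoid fit yielded EC50 and slope; filtration, scintillation; n=3-5.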

[2] = Partition coefficient (logP); type: physicochemical; details: octanol/water
Method in brief: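 Compound at 5×10^-5 M in octanol-saturated Na2HPO4 buffer pH 7.4, absorbance at 290 nm; 0.7 mL shaken 2 h with equal volume buffer-saturated octanol, centrifuged, aqueous absorbance remeasured; partition coefficient and log P from absorbance difference.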

[3] = molecular target: T2, Muscarinic acetylcholine receptor M2 (Sus scrofa, UniProt P06199); test: Reduction of dissociation rate of [3H]N-methylscopolamine ([3H]NMS) from muscarinic acetylcholine receptor M2 of pig heart; method in brief: as §1
T2 sequence (P06199 whole entry): T1 sequence (whole entry)

SMILES	nH [1]	logP [2]	EC50 [3] [µM]
O/N=C/c1cc[n+](CCC[n+]2ccc(/C=N/O)cc2)cc1 [TRIMEDOXIME]			> 1000
Clc1cccc(Cl)c1CO/N=C/c1cc[n+](CCC[n+]2ccc(/C=N/OCc3c(Cl)cccc3Cl)cc2)cc1	1.7	0.6	4.7
CC[N+](CC)(CC)CCC[n+]1ccc(/C=N/OCc2c(Cl)cccc2Cl)cc1	0.9	1.4	23
CCC[n+]1ccc(/C=N/OCc2c(Cl)cccc2Cl)cc1	1.2	0.6	26
CO/N=C/c1cc[n+](CCC[n+]2ccc(/C=N/OC)cc2)cc1			> 1000
Clc1cccc(Cl)c1CO/N=C/c1cc[n+](CCCc2ccccc2)cc1	1.2	0.5	9.4
O/N=C/c1cc[n+](CCC[n+]2ccc(/C=N/OCc3c(Cl)cccc3Cl)cc2)cc1	1.3	1.7	11

More lines, now with the values ahead:

nH [1]	logP [2]	EC50 [3] [µM]	SMILES
1.1	1.3	12	Cc1cc[n+](CCC[n+]2ccc(/C=N/OCc3c(Cl)cccc3Cl)cc2)cc1
1.2		21	Clc1cccc(Cl)c1CO/N=C/c1cc[n+](CCC[n+]2ccccc2)cc1
1.3	1.5	4.2	CN(C)c1cc[n+](CCC[n+]2ccc(/C=N/OCc3c(Cl)cccc3Cl)cc2)cc1
1.2	-2	4.5	CO/N=C/c1cc[n+](CCC[n+]2ccc(/C=N/OCc3c(Cl)cccc3Cl)cc2)cc1
1.5	0.3	6	COc1ccc(CCC[n+]2ccc(/C=N/OCc3c(Cl)cccc3Cl)cc2)cc1
1.1		17	N#Cc1cc[n+](CCC[n+]2ccc(/C=N/OCc3c(Cl)cccc3Cl)cc2)cc1
1.5 and 1.3	1.7	25	C[N+](C)(C)CCC[n+]1ccc(/C=N/OCc2c(Cl)cccc2Cl)cc1
